Source: PubChem (The Scripps Research Institute Molecular Screening Center)
Compounds with a hit are over-represented: about 3% of the library has one in this group of screens.
5-HT1A blocker: blocks the human serotonin 5-HT1a receptor. P08908. CHO 5-HT1a Ga15 NFAT-bla reporter, antagonist mode. inhibition, % at 10 µM. 62,000 compounds, 0.68% hits. AID 612;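 active = inhibition above the mean of all tested compounds plus 3 SD, cut at about 43% in these data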;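 also: receptor stimulated by 5-CT agonist at 100 nM near EC80; beta-lactamase reporter measured by ratiometric fluorescence of a cleavable substrate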
HTR1A agonist: agonists of human 5-HT1a serotonin receptor; activation, % at 10 µM; P08908; CHO 5-HT1a Ga15 NFAT-bla reporter, FRET ratio; 0% basal, 100% maximal reference agonist; 65,000 compounds, 0.56% hits;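 active = activation above the screen-wide mean activation plus 3 SD, cut at about 19% in these data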
5HT1E ag: activates the human 5-HT1E serotonin receptor; activation, % at 6 µM; CHO 5-HT1E Ga15 NFAT-bla reporter, FRET; 0% DMSO wells, 100% control agonist wells; AID 574; P28566; 65,000 compounds, 0.69% hits;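 active = activation above a set limit, the screen-wide mean activation plus 3 SD, cut at about 8.5% in these data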
5HT1E antag: blocks the human 5-HT1E serotonin receptor | P28566 | 65,000 compounds, 0.99% hits | CHO 5-HT1E Ga15 NFAT-bla reporter, FRET, antagonist | AID 571 | inhibition, % at 6 µM;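 active = inhibition above a set limit, the mean inhibition across every tested compound plus 3 SD, cut at about 29% in these data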;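 also: signal is the 460 over 535 nm emission ratio of beta-lactamase substrate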
S1P3 ag: S1P3 (human) receptor agonism. Q99500. S1P3 NFAT-BLA reporter cells, FRET ratio; relative to 1 µM S1P, basal subtracted. activation, % at 4.5 µM. 60,000 compounds, 0.1% hits;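 active = activation above the screen-wide mean plus 3 SD, cut at about 4.5% in these data, passing the limit was not always enough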
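material = human S1P3 NFAT-BLA reporter CHO cells | schedule = 4 h compound at 37 °C, 2 h substrate at RT | measured by = fluorescent BLA substrate, ex 405 nm, em 460/535 nm ratio | controls = 1 µM S1P reference | replication = primary once, confirmation triplicate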
S1P1 ag-PAM: S1P1 (human) agonism or agonism potentiation. activation, % at 9.5 µM. S1P1 CRE-bla cells, forskolin, beta-lactamase FRET, potentiator mode; S1P1 agonist co-added at EC20, 2 nM; 100% = saturating reference agonist, 0% = basal. 56,000 compounds, 0.57% hits;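 active = activation above a cutoff set at the mean activation of all tested compounds plus 3 SD, cut at about 54% in these data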;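 also: forskolin at 4 µM as EC80 and the EC20 agonist is SEW2871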
Target sequence (P21453 whole entry, looked up): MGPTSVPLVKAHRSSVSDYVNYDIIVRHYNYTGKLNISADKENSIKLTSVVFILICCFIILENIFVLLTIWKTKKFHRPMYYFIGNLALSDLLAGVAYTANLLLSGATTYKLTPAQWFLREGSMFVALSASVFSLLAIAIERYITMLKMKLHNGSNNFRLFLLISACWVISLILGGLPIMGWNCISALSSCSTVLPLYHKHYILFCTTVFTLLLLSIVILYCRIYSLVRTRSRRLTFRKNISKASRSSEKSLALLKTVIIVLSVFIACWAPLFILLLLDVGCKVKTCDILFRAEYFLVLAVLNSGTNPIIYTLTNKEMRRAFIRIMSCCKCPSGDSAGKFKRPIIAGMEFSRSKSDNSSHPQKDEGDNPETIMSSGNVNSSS
Hits are given with their value.

O=c1c2cc(N3CCOCC3)ccc2[nH]c(=S)n1CCCN1CCCCC1 was read as 5-HT1A blocker inactive, HTR1A agonist inactive, 5HT1E ag inactive and 5HT1E antag inactive.
For Cc1ccc(C(C)C)c(OCCNc2nc3c(c(=O)n(C)c(=O)n3C)n2C)c1 the results were HTR1A agonist inactive, 5HT1E ag inactive, 5HT1E antag inactive, S1P3 ag inactive and S1P1 ag-PAM inactive.
For CNc1nnc(-c2cc3ccccc3oc2=O)s1 the results were 5-HT1A blocker inactive, HTR1A agonist inactive, 5HT1E ag inactive, 5HT1E antag inactive, S1P3 ag inactive and S1P1 ag-PAM inactive.
Screening CC1(C)CC(=O)C2=C(C1)N(Cc1ccco1)C(=O)C2(O)C(F)(F)F (centres undefined) returned HTR1A agonist inactive, 5HT1E ag inactive, 5HT1E antag inactive, S1P3 ag inactive and S1P1 ag-PAM inactive.
`CC(=O)Nc1ccc(S(=O)(=O)/N=C2\SCCN2S(=O)(=O)c2ccc(NC(C)=O)cc2)cc1` gave 5-HT1A blocker inactive, HTR1A agonist 73, 5HT1E ag inactive, 5HT1E antag inactive, S1P3 ag inactive and S1P1 ag-PAM inactive.
CN(C)/C=C1\C(=O)c2ccc(N(C)C)nc2CC1c1ccccc1 (centres undefined) was read as 5-HT1A blocker inactive, HTR1A agonist 99, 5HT1E ag 25, 5HT1E antag inactive, S1P3 ag inactive and S1P1 ag-PAM inactive.
`CCCCC(c1nnnn1CC1CCCO1)N1CCN(c2cccc(C)c2C)CC1` (centres undefined) gave 5-HT1A blocker inactive, HTR1A agonist inactive, 5HT1E ag 38, 5HT1E antag inactive, S1P3 ag inactive and S1P1 ag-PAM inactive.
For CCc1ccc(S(=O)(=O)NCc2cn3ccsc3n2)s1 the results were 5-HT1A blocker inactive, HTR1A agonist inactive, 5HT1E ag 22, 5HT1E antag inactive, S1P3 ag inactive and S1P1 ag-PAM inactive.
CCOc1nc(-c2ccccc2)ccc1-c1noc(-c2ccncc2)n1 was read as 5-HT1A blocker inactive, HTR1A agonist inactive, 5HT1E ag inactive, 5HT1E antag inactive, S1P3 ag inactive and S1P1 ag-PAM inactive.
`CC1(C)CC(=O)C2=C(C1)NC(SCC(=O)Nc1ccccc1)=C(C#N)C21CCCCC1` gave 5-HT1A blocker inactive, HTR1A agonist inactive, 5HT1E ag inactive, 5HT1E antag inactive, S1P3 ag inactive and S1P1 ag-PAM inactive.
For Cc1cc(NC(=O)CSc2nc(-c3cccs3)cc(C(F)(F)F)n2)no1 the results were 5-HT1A blocker inactive, HTR1A agonist inactive, 5HT1E ag inactive, 5HT1E antag 59, S1P3 ag inactive and S1P1 ag-PAM inactive.
Screening CSc1nc(-c2ccco2)cc(-c2ccccc2)c1C#N returned 5-HT1A blocker inactive, HTR1A agonist inactive, 5HT1E ag inactive, 5HT1E antag inactive, S1P3 ag inactive and S1P1 ag-PAM inactive.
Screening CCOC(=O)C1CCN(C(=O)CC(NS(=O)(=O)c2ccc(OC)cc2)C(C)C)CC1 (centres undefined) returned 5-HT1A blocker inactive, HTR1A agonist inactive, 5HT1E ag inactive, 5HT1E antag inactive, S1P3 ag inactive and S1P1 ag-PAM inactive.
For CCN(CC)S(=O)(=O)c1ccc(Nc2cc(C)nc3ncnn23)cc1 the results were 5-HT1A blocker inactive, HTR1A agonist inactive, 5HT1E ag inactive, 5HT1E antag inactive, S1P3 ag inactive and S1P1 ag-PAM inactive.
Cc1ccc2oc(=O)c3cnn(CC(=O)N4CCCc5ccccc54)c3c2c1 was read as 5-HT1A blocker inactive, HTR1A agonist inactive, 5HT1E ag inactive, 5HT1E antag inactive, S1P3 ag inactive and S1P1 ag-PAM inactive.
For COc1ccccc1-c1nnc2sc(-c3ccc(N(C)C)cc3)nn12 the results were 5-HT1A blocker 67.7, HTR1A agonist inactive, 5HT1E ag inactive, 5HT1E antag 86.1, S1P3 ag inactive and S1P1 ag-PAM inactive.
`CC(C)CN(CC(C)C)C(=O)CS(=O)(=O)Cc1ccccc1` gave 5-HT1A blocker inactive, HTR1A agonist inactive, 5HT1E ag inactive, 5HT1E antag inactive, S1P3 ag inactive and S1P1 ag-PAM inactive.
O=C(c1ccco1)N1CCN(c2ncnc3c2cnn3-c2ccccc2)CC1 was read as 5-HT1A blocker inactive, HTR1A agonist inactive, 5HT1E ag inactive, 5HT1E antag inactive, S1P3 ag inactive and S1P1 ag-PAM inactive.
COc1ccc(OC)c(NC(=O)CN(c2ccc(C)cc2)S(=O)(=O)c2c(C)noc2C)c1 was read as 5-HT1A blocker inactive, HTR1A agonist inactive, 5HT1E ag inactive, 5HT1E antag inactive, S1P3 ag inactive and S1P1 ag-PAM inactive.
CCOC(=O)c1c(C)[nH]c(C(C)=O)c1C was read as 5-HT1A blocker inactive, HTR1A agonist inactive, 5HT1E ag inactive, 5HT1E antag inactive, S1P3 ag inactive and S1P1 ag-PAM inactive.
Screening COC(=O)c1ccc2c(=O)n(C3CCCCC3)c(SCC#N)nc2c1 returned 5-HT1A blocker inactive, HTR1A agonist inactive, 5HT1E ag inactive, 5HT1E antag inactive, S1P3 ag inactive and S1P1 ag-PAM 87.2.
For COc1c(C)cccc1C(=O)Nc1cc(-c2nn3c(C)nnc3s2)ccc1C the results were 5-HT1A blocker inactive, HTR1A agonist inactive, 5HT1E ag inactive, 5HT1E antag inactive, S1P3 ag inactive and S1P1 ag-PAM inactive.
Screening CCOC(=O)C(NC(C)=O)(Nc1ccc(S(=O)(=O)Nc2cc(C)nc(C)n2)cc1)C(F)(F)F (centres undefined) returned 5-HT1A blocker inactive, HTR1A agonist inactive, 5HT1E ag inactive, 5HT1E antag inactive, S1P3 ag inactive and S1P1 ag-PAM inactive.
For Cn1c(C(=O)N2CCN(c3ccccn3)CC2)cc2c(=O)n(C)c3ccccc3c21 the results were 5-HT1A blocker inactive, HTR1A agonist inactive, 5HT1E ag 21, 5HT1E antag inactive, S1P3 ag inactive and S1P1 ag-PAM inactive.
O=C(c1ccco1)N1CCN(C(=O)N2c3ccccc3Sc3ccccc32)CC1 was read as 5-HT1A blocker 58, HTR1A agonist inactive, 5HT1E ag inactive, 5HT1E antag 74, S1P3 ag inactive and S1P1 ag-PAM inactive.
Screening COCCOC(=O)C1=C(C)Nc2nc(C)nn2C1c1ccc(F)cc1 (centres undefined) returned 5-HT1A blocker inactive, HTR1A agonist 31, 5HT1E ag inactive, 5HT1E antag inactive, S1P3 ag inactive and S1P1 ag-PAM inactive.
COc1cccc(Oc2cncnc2-c2ccc(OC)cc2O)c1 was read as 5-HT1A blocker inactive, HTR1A agonist inactive, 5HT1E ag inactive, 5HT1E antag inactive, S1P3 ag inactive and S1P1 ag-PAM inactive.
`Cc1ccc2[nH]c3c(NCc4ccco4)ncnc3c2c1` gave 5-HT1A blocker inactive, HTR1A agonist inactive, 5HT1E ag inactive, 5HT1E antag inactive, S1P3 ag inactive and S1P1 ag-PAM 65.
Screening CCCN1CCC(N2CCN(c3ccccc3OC)CC2)CC1 returned 5-HT1A blocker 63, HTR1A agonist inactive, 5HT1E ag inactive, 5HT1E antag inactive, S1P3 ag inactive and S1P1 ag-PAM inactive.
